The source of these data is ChEMBL document CHEMBL1123337, “Synthesis and antiinflammatory/analgesic activities of 11H-dibenzo[b, e,][1,4]dioxepinacetic acids” (J Med Chem, 1986).

What all share (assay type): functional
Assay [1] concerns Mus musculus. Put plainly: Analgesic activity determined by its ability to inhibit phenylbenzoquinone (PBQ, ip) induced abdominal writhing at dose of 30 mg/kg. As to conditions: Abdomen. The essentials: (§1)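 Male CD mice, 18–22 g, groups of 10, fasted overnight. Dosed orally in 1% methylcellulose 60 min before ip phenylbenzoquinone (2 mg/kg, 0.02% aqueous). Writhes (abdominal contractions, lordosis, hindlimb extension) counted over 10 min, starting 5 min after PBQ. Group means and standard errors taken; percent inhibition calculated against vehicle controls.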

For assay [2], the system named is Rattus norvegicus. Put plainly: Antiinflammatory activity was evaluated by the inhibition of rat carrageenan foot edema (CFE) assay at the dose of 1 mg/kg. An outline of the steps: (§2)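 Rats, six per dose. Oral dosing 1 h before carrageenan injection, as a suspension in 0.25% (w/v) agar in water, 3.0 mL per animal. Hindpaw volume read by mercury displacement just after injection and 3 h later. Percent inhibition of mean swelling relative to vehicle controls; unpaired Student's t test.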
On the technique in general: Carrageenan injected into the paw causes an acute inflammation.

Assay [3] relates to Rattus norvegicus. Put plainly: Antiinflammatory activity was evaluated by the inhibition of rat carrageenan foot edema (CFE) assay at the dose of 10 mg/kg. An outline of the steps: as §2
Assay [4] has as its system Rattus norvegicus. Put plainly: Antiinflammatory activity was evaluated by the inhibition of rat carrageenan foot edema (CFE) assay at the dose of 3 mg/kg. The essentials: as §2
Assay [5] deals with Rattus norvegicus. Put plainly: Compound was evaluated for the effective dose required for the inhibition of rat carrageenan foot edema (CFE) assay.
Assay [6] concerns Mus musculus. Put plainly: Analgesic activity determined by its ability to inhibit phenylbenzoquinone (PBQ, ip) induced abdominal writhing at dose of 10 mg/kg. As to conditions: Abdomen. An outline of the steps:
as §1
In general terms: An intraperitoneal irritant provokes the stretching counted in writhing tests.

Assay [7] deals with Rattus norvegicus. Put plainly: Gastric haemorrhage at the dose of 10 mg/kg expressed as the number of rats with lesions per 6 number of rats (lesions per animal=4.2). The essentials:
(§3)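 Male Sprague-Dawley rats, 120–200 g, six per group, weight-sorted and fasted overnight. Given orally as a suspension in 0.5% methocal. Killed by CO2 4 h later. Stomachs everted and washed, and mucosal lesions counted visually under 3× magnification. Scored as rats with lesions per total, with lesions per animal.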

Assay [8] concerns Rattus norvegicus. Put plainly: Gastric haemorrhage at the dose of 30 mg/kg expressed as the number of rats with lesions per 6 number of rats. The essentials:
as §3

Assay [9] deals with Mus musculus. Put plainly: Analgesic activity determined by its ability to inhibit phenylbenzoquinone (PBQ, ip) induced abdominal writhing at dose of 3 mg/kg. The following applies: Abdomen. The essentials:
as §1

Assay [10] relates to Rattus norvegicus. Put plainly: Gastric haemorrhage at the dose of 10 mg/kg expressed as the number of rats with lesions per 6 number of rats. An outline of the steps:
as §3

Assay [11] concerns Rattus norvegicus. Put plainly: Gastric haemorrhage at the dose of 30 mg/kg expressed as the number of rats with lesions per 6 number of rats (lesions per animal=1.7). An outline of the steps: as §3

Molecules are shown by their SMILES.

The term inhibition in vivo denotes the relative decrease from the control value, in per cent. `O=C(O)Cc1ccc2c(c1)Oc1cc(Cl)ccc1CO2`: the inhibition in vivo at 30 mg/kg in [1] was determined as 26%. Further, the inhibition in vivo at 1 mg/kg in [2] is 11%. For the same molecule, in assay [3], the inhibition in vivo at 10 mg/kg was found to be 5%. Moreover, the inhibition in vivo at 3 mg/kg in assay [4] turned out to be 19%.

Take `CCC(=O)OC(C)OC(=O)C(C)c1ccc2c(c1)Oc1ccccc1CO2` (stereo not drawn): the inhibition in vivo at 1 mg/kg in [2] came to 6%. The inhibition in vivo at 10 mg/kg in assay [3] was 12%. In addition, the inhibition in vivo at 3 mg/kg in [4] turned out to be 15%.

With `O=C(O)Cc1ccc2c(c1)Oc1ccc(Cl)cc1CO2`, in [1], the inhibition in vivo at 30 mg/kg stood at 82%. In addition, in assay [2], the inhibition in vivo at 1 mg/kg came to 21%. Moreover, the inhibition in vivo at 10 mg/kg in assay [3] worked out at 28%. Further, the inhibition in vivo at 3 mg/kg in assay [4] is 23%.

Turning to `O=C(O)Cc1ccc2c(c1)OCc1ccccc1O2`, the inhibition in vivo at 1 mg/kg in [2] was 28%. The inhibition in vivo at 10 mg/kg in assay [3] worked out at 49%. Also, the inhibition in vivo at 3 mg/kg in assay [4] came to 53%.

With `Cc1cc(CC(=O)O)n(C)c1C(=O)c1ccc(Cl)cc1` [ZOMEPIRAC], in [1], the inhibition in vivo at 30 mg/kg stood at 91%. Besides, the inhibition in vivo at 1 mg/kg in [2] came out at 61%. In assay [4], the inhibition in vivo at 3 mg/kg was found to be 82%.

As for `CC(=O)NCCOC(=O)C(C)c1ccc2c(c1)Oc1ccccc1CO2` (stereo not drawn), the inhibition in vivo at 1 mg/kg in assay [2] turned out to be 7%. Further, in [3], the inhibition in vivo at 10 mg/kg worked out at 28%. The inhibition in vivo at 3 mg/kg in assay [4] came to 15%.

On to `CC(C(=O)O)c1ccc2c(c1)OCc1ccccc1O2` (stereo not drawn), for which the inhibition in vivo at 30 mg/kg in assay [1] is 70%. Further, the inhibition in vivo at 1 mg/kg in [2] was 43%. In assay [3], the inhibition in vivo at 10 mg/kg is 43%. Moreover, the inhibition in vivo at 3 mg/kg in [4] is 45%.

Regarding `COc1ccc2c(c1)c(CC(=O)O)c(C)n2C(=O)c1ccc(Cl)cc1` [INDOMETHACIN], the inhibition in vivo at 1 mg/kg in assay [2] was found to be 33%. The inhibition in vivo at 10 mg/kg in assay [3] was 67%. For the same molecule, in assay [4], the inhibition in vivo at 3 mg/kg amounted to 56%.

A word on the ED50: it is the midpoint of the dose-response relation. For `O=C(O)Cc1ccc2c(c1)OCc1ccccc1C2=O` [OXEPINAC], the 50% effect level in assay [5] (ED50) was put at a dose of 3.7 mg/kg.

Turning to `CC(C(=O)O)c1ccc2c(c1)Oc1ccccc1CO2` (stereo not drawn), the inhibition in vivo at 30 mg/kg in assay [1] turned out to be 91%. The inhibition in vivo at 10 mg/kg in assay [6] was 70%; in assay [3], 42%. Besides, the inhibition in vivo at 1 mg/kg in assay [2] was 21%. The inhibition in vivo at 3 mg/kg in assay [4] is 27%; in assay [9] it was 38%. For the same molecule, the “No. of rats with lesions” value worked out at 5 in assay [7] and 6 in assay [8].

`CC(=O)Nc1ccc2c(c1)COc1ccc(CC(=O)O)cc1O2`: the inhibition in vivo at 30 mg/kg in [1] was -55%. Further, the inhibition in vivo at 1 mg/kg in assay [2] came out at 35%. Moreover, the inhibition in vivo at 10 mg/kg in assay [3] turned out to be 23%. Moreover, the inhibition in vivo at 3 mg/kg in [4] is 16%.

On to `COC(=O)C(C)c1ccc2c(c1)Oc1ccccc1CO2` (stereo not drawn), for which, in [2], the inhibition in vivo at 1 mg/kg was determined as 23%. Also, the inhibition in vivo at 10 mg/kg in assay [3] amounted to 56%. The inhibition in vivo at 3 mg/kg in assay [4] was 32%. Besides, the “No. of rats with lesions” value in assay [10] was found to be 0; in [11], 5.

`O=C(O)Cc1ccc2c(c1)COc1ccccc1O2`: in assay [1], the inhibition in vivo at 30 mg/kg turned out to be 37%. In addition, the inhibition in vivo at 1 mg/kg in assay [2] is 12%. Further, in [3], the inhibition in vivo at 10 mg/kg amounted to 16%. The inhibition in vivo at 3 mg/kg in assay [4] worked out at 9%.

On to `O=C(O)Cc1ccc2c(c1)Oc1ccccc1CO2`, for which, in assay [1], the inhibition in vivo at 30 mg/kg was 26%. Also, in assay [2], the inhibition in vivo at 1 mg/kg stood at 24%. The inhibition in vivo at 10 mg/kg in [3] amounted to 40%. Further, the inhibition in vivo at 3 mg/kg in assay [4] was found to be 10%.

For the molecule `CC(CO)c1ccc2c(c1)Oc1ccccc1CO2` (stereo not drawn), the inhibition in vivo at 1 mg/kg in assay [2] turned out to be 9%. In addition, in [3], the inhibition in vivo at 10 mg/kg was 45%. The inhibition in vivo at 3 mg/kg in assay [4] is 19%.

For the molecule `O=C(O)Cc1ccc2c(c1)Oc1ccccc1OC2`, in [3], the inhibition in vivo at 10 mg/kg worked out at 5%. In assay [4], the inhibition in vivo at 3 mg/kg came to 6%.
